Here are results for 6 compounds from paper PMC3472134 (Bioorganic & medicinal chemistry letters, 2012).

One data set addresses recombinant human HDAC3 (Homo sapiens, UniProt O15379). The experiment in a line: HDAC3 inhibition, fluorogenic substrate Boc-Lys. It is filed as biochemical.
The subject of data set [1] is nuclear class I HDACs (acetylation status of histone H4) in SH-SY5Y cells. The data set is described as follows: Western blot of acetylation of histone H4 in SH-SY5Y cells. It is filed as cell-based. The settings on record: 24 h treatment. The method in brief: (§1)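 SH-SY5Y cells were seeded at 1.0 x 10^5 cells/well and grown to 80% confluence in 1:1 DMEM:OPTI-MEM with 10% FBS and antibiotics. They were exposed to vehicle or rising concentrations of test compound for 24 h at 37 °C, 5% CO2, then lysed in RIPA with protease/phosphatase inhibitors. 20 µg of total protein (BCA) went to SDS-PAGE/PVDF, probed overnight at 4 °C for acetyl-α-tubulin or acetyl-histone H4, with GAPDH; chemiluminescence imaged by CCD.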

For data set [2], the system named is cytoplasmic HDAC6 (acetylation status of α-tubulin) in SH-SY5Y cells. The experiment in a line: Western blot of acetylation of α-tubulin in SH-SY5Y cells. The settings on record: 24 h treatment. It is filed as cell-based. The method in brief: as §1
A general note: A western blot detects proteins with antibodies after separation by electrophoresis.

The target in data set [3] is T1, human recombinant HDAC8 (Homo sapiens, UniProt Q9BY41).
T1 sequence (Q9BY41 1-377): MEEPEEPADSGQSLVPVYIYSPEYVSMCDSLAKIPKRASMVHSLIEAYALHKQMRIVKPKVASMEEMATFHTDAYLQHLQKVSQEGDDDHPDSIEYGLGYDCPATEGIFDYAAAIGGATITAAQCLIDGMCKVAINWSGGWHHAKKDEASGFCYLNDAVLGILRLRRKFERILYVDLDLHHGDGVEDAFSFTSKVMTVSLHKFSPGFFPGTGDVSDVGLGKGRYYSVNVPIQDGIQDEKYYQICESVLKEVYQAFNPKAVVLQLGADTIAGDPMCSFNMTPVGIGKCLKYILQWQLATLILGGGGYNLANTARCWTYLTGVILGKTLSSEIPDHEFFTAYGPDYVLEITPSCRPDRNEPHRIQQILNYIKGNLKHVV
The format is binding. The settings on record: denaturing conditions, excess of competitor (1f at 50 fold molar excess).

A short description of a further data set: Solubility. The format is physicochemical. The settings on record: remark on the photolabeling competition experiment.
For data set [4], the target named is T1, human recombinant HDAC8. The data set is described as follows: HDAC8 inhibition, fluorogenic substrate Fluor de Lys. It is filed as biochemical.

Each structure is given as a SMILES string. “Also recorded” adds a separate entry of the source.

Chain of recombinant human HDAC3 (O15379 whole entry): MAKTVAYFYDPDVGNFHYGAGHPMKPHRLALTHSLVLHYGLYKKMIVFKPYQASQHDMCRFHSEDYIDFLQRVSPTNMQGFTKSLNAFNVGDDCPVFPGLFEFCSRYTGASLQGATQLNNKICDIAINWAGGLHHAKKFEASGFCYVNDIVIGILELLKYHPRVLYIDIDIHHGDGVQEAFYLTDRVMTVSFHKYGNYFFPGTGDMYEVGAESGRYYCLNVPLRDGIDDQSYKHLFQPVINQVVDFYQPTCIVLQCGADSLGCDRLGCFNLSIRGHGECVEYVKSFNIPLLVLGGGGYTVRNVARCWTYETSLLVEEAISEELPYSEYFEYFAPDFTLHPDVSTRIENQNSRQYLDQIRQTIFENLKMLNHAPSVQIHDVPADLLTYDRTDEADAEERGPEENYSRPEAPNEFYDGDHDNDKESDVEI
Chain of recombinant human HDAC3 (Q9Y618 395-489 partner limits assumed): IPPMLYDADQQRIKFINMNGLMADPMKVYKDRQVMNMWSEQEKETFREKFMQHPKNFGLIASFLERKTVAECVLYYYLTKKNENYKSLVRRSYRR

As for `COc1cc(COc2ccc(NC(=O)CCCCCCC(=O)OCCN=[N+]=[N-])cc2)cc(N=[N+]=[N-])c1` [1h, 7-[4-(3-Azido-5-methoxybenzyloxy)phenylcarbamoyl]heptanoicacid-2-azidoethyl ester], the 50% inhibitory concentration (IC50) (in general, the concentration at which inhibition is half-maximal) at recombinant human HDAC3 was greater than 66 µM. In the case of `COc1cc(COc2ccc(NC(=O)CCCCCCC(=O)OCc3ccc(CN=[N+]=[N-])cc3)cc2)cc(N=[N+]=[N-])c1` [1i, 7-[4-(3-Azido-5-methoxybenzyloxy)phenylcarbamoyl]heptanoicacid-4-azidomethylbenzyl ester], on recombinant human HDAC3, the IC50 was greater than 66 µM. In data set [1], the “Acetylation status of histone H4” value is given as “increase acetylation of H4”. Also, in data set [2], the “Deacetylation of α-tubulin” value is recorded as “did not inhibit; also recorded: not α tubulin”. Turning to `COC(=O)CCCCCCC(=O)Nc1ccc(OCc2cc(C)cc(C)c2)cc1` [1f, 7-[4-(3,5-Dimethyl-benzyloxy)phenylcarbamoyl]heptanoic acid methyl ester], the “Competition with probe 1b, effect on biotinylation of HDAC8” value on human recombinant HDAC8 [3] is “pronounced decrease in biotinylation”. Moreover, the Solubility result in “Solubility” is reported as “low solubility”. For `COc1ccc(Cn2ccc3ccc(C(=O)NO)cc32)cc1` [PCI34051], the “Competition with probe 1b, effect on biotinylation of HDAC8” value on human recombinant HDAC8 [3] is “pronounced decrease in biotinylation”. On the same count and under the same terms, then `CC(/C=C/C(=O)NO)=C\[C@@H](C)C(=O)c1ccc(N(C)C)cc1` [TSA, Trichostatin A], with “pronounced decrease in biotinylation”. For `COC(=O)CCCCCCC(=O)Nc1ccc(OCc2ccccc2)cc1` [1e], the 50% inhibitory concentration (IC50) at human recombinant HDAC8 [4] was greater than 66 µM.
